In experiment [1] the test system is Caco-2. Put plainly: Cytotoxicity against human Caco2 cells after 72 hrs by MTS assay. It counts as functional, cell-based. Conditions: Caco-2, 72 h. A digest of the protocol: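 Caco-2 grown in EMEM with 10% FBS, 1% nonessential amino acids, 1% L-glutamine and 1% antibiotic at 37 °C, 5% CO2. Cells plated at 5000-3,000/well 24 or 48 h before dosing. Serially diluted samples in DMSO (<0.5% in medium) for 72 h. Then MTS plus phenazine methosulfate for 3 h at 37 °C, OD490 read against 0.5% DMSO controls. IC50 reported as mean ± S.D. of three experiments.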

For experiment [2], the system named is HCT-116. Put plainly: Cytotoxicity against human HCT116 cells after 72 hrs by MTS assay. The format is functional, cell-based. The note with it: HCT-116, 72 h. A digest of the protocol: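 HCT-116 kept in McCoy's 5a with 10% FBS, 1% nonessential amino acids, 2% HEPES and 1% antibiotic at 37 °C, 5% CO2. Seeded at 5000-3,000 cells/well 24 or 48 h before treatment. Serial dilutions in DMSO (<0.5% in medium) applied for 72 h. MTS/phenazine methosulfate added for 3 h, OD490 read versus 0.5% DMSO controls. IC50 given as mean ± S.D. of three experiments.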

Experiment [3] in a line: Cytotoxicity against human CCD-18Co cells after 72 hrs by MTS assay. The format is cell-based. A digest of the protocol:
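72 h exposure to serially diluted samples in DMSO (<0.5% in medium), with 0.5% DMSO controls in parallel. MTS reagent with phenazine methosulfate then added for 3 h at 37 °C. Absorbance at 490 nm gives cell number relative to controls. IC50 is the concentration giving 50% growth inhibition, reported as mean ± S.D. of three separate experiments.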

Experiment [4] has as its system HCT-116. The experiment is described as follows: Ratio of etoposide IC50 to compound IC50 for human HCT116 cells. The format is functional.
In experiment [5] the test system is Caco-2. The experiment is described as follows: Ratio of etoposide IC50 to compound IC50 for human Caco2 cells. The format is functional.

pIC50: −log10 of the molar value.

`COc1cc2c(cc1OC)[C@H](Cc1ccc3c(c1)OCO3)N(C)CC2`: the pIC50 in the experiment on Caco-2 [1] and with HCT-116 [2] was 3.72 each time.
For the molecule `COc1cc2c3c(c1OC)-c1cc4c(cc1C[C@@H]3N(S(C)(=O)=O)CC2)OCO4`, the pIC50 with Caco-2 [1] and with HCT-116 [2] was 3.71 in each case.
Regarding `CCOC(=O)N1CCc2cc(OC)c(OC)c3c2[C@@H]1Cc1cc2c(cc1-3)OCO2`, the pIC50 was 4.08 in the experiment with Caco-2 [1], 3.95 in experiment [3] and 4.09 with HCT-116 [2].
The like results for `COc1cc2c3c(c1OC(=O)c1ccccc1)-c1cc4c(cc1C[C@@H]3N(C)CC2)OCO4` were, in that order, 4.59, 4.35 and 4.60.
The like results for `COc1cc2c3c(c1OC)-c1cc4c(cc1C[C@@H]3N(C(C)=O)CC2)OCO4` were, in that order, 3.80, 3.72 and 3.73.
With `CCOC(=O)N1CCc2cc(OC)c(O)c3c2[C@@H]1Cc1cc2c(cc1-3)OCO2`, the values for the pIC50 (in the experiment with Caco-2 [1]; in experiment [3]; in the experiment with HCT-116 [2]) were 4.14, 3.89 and 4.14, respectively.
With `COc1cc2c3c(c1O)-c1cc4c(cc1C[C@@H]3N(C)CC2)OCO4` [DOMESTICINE], the figures for the “Ratio IC50” value with HCT-116 [4] and in the experiment with Caco-2 [5] were 3 and 4, respectively. The pIC50 with Caco-2 [1] is 4.13; in experiment [3], 3.87; with HCT-116 [2], 4.13.
For `CCOC(=O)N1CCc2cc(OC)c(OCc3ccccc3)c3c2[C@@H]1Cc1cc2c(cc1-3)OCO2`, the pIC50 in the experiment on Caco-2 [1] was 4.00; in experiment [3], 3.96; in the experiment on HCT-116 [2], 4.03.
The like results for `CCOC(=O)N1CCc2cc(OC)c(OCC)c3c2[C@@H]1Cc1cc2c(cc1-3)OCO2` were, in that order, 4.13, 3.87 and 4.13.
Take `COc1cc2c(c(-c3ccc4c(c3)OCO4)c1OC)[C@H](C)N(C)CC2`: the figures for the pIC50 in the experiment on Caco-2 [1] and in the experiment with HCT-116 [2] were 3.72 and 3.71, respectively.
In the case of `COc1cc([C@@H]2c3cc4c(cc3[C@@H](O[C@@H]3O[C@@H]5CO[C@@H](C)O[C@H]5[C@H](O)[C@H]3O)[C@H]3COC(=O)[C@H]23)OCO4)cc(OC)c1O` [ETOPOSIDE], the pIC50 in the experiment with Caco-2 [1] was 4.73; in experiment [3] it was 4.35; in the experiment on HCT-116 [2], 4.59.
The like results for `CCCCCOc1c(OC)cc2c3c1-c1cc4c(cc1C[C@@H]3N(C)CC2)OCO4` were, in that order, 4.45, 4.13 and 4.33.
The like results for `COc1cc2c3c(c1OC)-c1cc4c(cc1CC3N(C)CC2)OCO4` (centres undefined) [NANTENINE] were, in that order, 4.44, 4.25 and 4.42.
The like results for `COc1c(Br)c2c3c(c1OC)-c1cc4c(cc1C[C@@H]3N(C)CC2)OCO4` were, in that order, 4.00, 3.74 and 4.00.
For the molecule `CCC(CC)COc1c(OC)cc2c3c1-c1cc4c(cc1C[C@@H]3N(C)CC2)OCO4`, the pIC50 in the experiment with Caco-2 [1] is 4.64; in experiment [3] it was 4.29; in the experiment with HCT-116 [2] it was 4.58.
